Experimental data reported in ChEMBL document CHEMBL1125028, “Resolved pyrrolidine, piperidine, and perhydroazepine analogues of the muscarinic agent N-methyl-N-(1-methyl-4-pyrrolidino-2-butynyl)acetamide” (J Med Chem, 1990).

Tests used:
Cavia porcellus [1] = organism: Cavia porcellus; experiment: Maximum contractile response in guinea pig ileum relative to that elicited by carbachol was determined; assay type: functional
Method in brief: (§1)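 Guinea pig ileum in Tyrode solution (pH 7.4) with 0.3 mM hexamethonium, 37 °C; isotonic contractions recorded at 1 g tension. Cumulative concentration-response curves built with agonist concentration stepped by a factor of 2.15. Maximal response expressed relative to carbachol. Antagonism tested at no fewer than four antagonist concentrations. Means ± SE over the number of ileal preparations.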

Cavia porcellus [2] = organism: Cavia porcellus; experiment: Slope of schild plot in guinea pig ileum was determined; assay type: functional; method in brief: as §1
[3] = Inhibition of specific binding of [3H]NMS to Muscarinic acetylcholine receptor in rat cerebral cortex by using competitive binding assay; assay type: tissue-based
Method in brief: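 Male Sprague–Dawley rat (200–300 g) cortex homogenized in 50 mM Na/K phosphate pH 7.4, spun 30000g 10 min, resuspended at 10 mg wet tissue/mL. Incubated with 0.3 nM (-)-[3H]NMS and test ligand, 30 min at 30 °C; filtration assay. […] IC50 by one-site nonlinear fit, converted to Ki by Cheng–Prusoff. Three determinations in triplicate.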

[4] = target: Muscarinic acetylcholine receptor; experiment: (§2) Dissociation constant towards Muscarinic acetylcholine receptor in guinea pig ileum; assay type: tissue-based, Cavia porcellus
[5] = target: Muscarinic acetylcholine receptor; experiment: Compound was tested for its potency against Muscarinic acetylcholine receptor in guinea pig ileum; assay type: functional, tissue-based, Cavia porcellus
[6] = target: Muscarinic acetylcholine receptor; experiment: as §2; assay type: tissue-based, Cavia porcellus; method in brief: as §1; remark: listed apart in the source

In the case of `C[N+](C)(C)CCOC(N)=O.[Cl-]` [CARBACHOL], the Emax (Cavia porcellus [1]) is reported as 1.

With `CC(=O)N1CCCCC[C@@H]1C#CCN1CCCC1` the “Slope of Schild plot” value (Cavia porcellus [2]) was 1.27, the Emax (Cavia porcellus [1]) was 0 and the Ki [3] was 42 nM. It also gave a Kd [4] of 161 nM.

In the case of `CC(=O)N1CCCCCC1C#CCN(C)C` (racemic), the “Slope of Schild plot” value (Cavia porcellus [2]) is reported as 1.1, the Emax (Cavia porcellus [1]) is reported as 0 and the Ki [3] is reported as 2900 nM. It also gave a Kd [4] of 7000 nM.

With `CC(=O)N(C)[C@H](C)C#CCN1CCCC1` the Emax (Cavia porcellus [1]) was 0.83, the EC50 [5] was 94 nM and the Kd [4] was 200 nM.

For `CC(=O)N1CCCCC1C#CCN1CCCC1` (racemic), the “Slope of Schild plot” value (Cavia porcellus [2]) was 0.88, the Emax (Cavia porcellus [1]) was 0 and the Ki [3] was 44 nM. The Kd [4] was 97 nM.

For `CC(=O)N(C)[C@@H](C)C#CCN1CCCC1`, the Kd [4] was 3230 nM.

In the case of `CC(=O)N1CCCCC1C#CCN(C)C` (racemic), the “Slope of Schild plot” value (Cavia porcellus [2]) is reported as 0.9, the Emax (Cavia porcellus [1]) is reported as 0 and the Ki [3] is reported as 2260 nM. It also gave a Kd [4] of 8300 nM.

In the case of `CC(=O)N1CCC[C@H]1C#CCN1CCCC1`, the “Slope of Schild plot” value (Cavia porcellus [2]) is reported as 0.8, the Emax (Cavia porcellus [1]) is reported as 0 and the Ki [3] is reported as 5160 nM. For the same compound, the Kd [4] was 16010 nM.

With `CC(=O)N1CCC[C@@H]1C#CCN1CCCC1` the “Slope of Schild plot” value (Cavia porcellus [2]) was 1.05, the Emax (Cavia porcellus [1]) was 0 and the Ki [3] was 410 nM. The Kd [4] was 1160 nM.

With `CC(=O)N1CCCCC1C#CC[N+](C)(C)C` (racemic) the Emax (Cavia porcellus [1]) was 0.75, the EC50 [5] was 2800 nM and the Ki [3] was 750 nM.

In the case of `CC(=O)N1CCCCCC1C#CCN1CCCC1` (racemic), the “Slope of Schild plot” value (Cavia porcellus [2]) is reported as 1.17, the Emax (Cavia porcellus [1]) is reported as 0 and the Ki [3] is reported as 82 nM. It also gave a Kd [4] of 110 nM.

In the case of `CC(=O)N1CCCC[C@H]1C#CCN1CCCC1`, the “Slope of Schild plot” value (Cavia porcellus [2]) is reported as 0.99, the Ki [3] is reported as 1480 nM and the Kd [4] is reported as 6320 nM.

With `CC(=O)N1CCCCC[C@H]1C#CCN1CCCC1` the “Slope of Schild plot” value (Cavia porcellus [2]) was 1.17, the Emax (Cavia porcellus [1]) was 0 and the Ki [3] was 2070 nM. For the same compound, the Kd [4] was 7850 nM.

Compound `CC(=O)N1CCCC1C#CCN(C)C` (racemic) has an Emax (Cavia porcellus [1]) of 0, a Ki [3] of 25400 nM and a Kd [4] of 125000 nM.

In the case of `CC(=O)N1CCCC[C@@H]1C#CCN1CCCC1`, the “Slope of Schild plot” value (Cavia porcellus [2]) is reported as 0.86, the Ki [3] is reported as 16 nM and the Kd [4] is reported as 80 nM.

For `CC(=O)N1CCCC1C#CCN1CCCC1` (racemic), the “Slope of Schild plot” value (Cavia porcellus [2]) was 0.9, the Emax (Cavia porcellus [1]) was 0 and the Ki [3] was 670 nM. For the same compound, the Kd [4] was 1400 nM.

Compound `CC(=O)N1CCCC1C#CC[N+](C)(C)C` (racemic) has an Emax (Cavia porcellus [1]) of 0.8, an EC50 [5] of 7500 nM and a Ki [3] of 6100 nM. The Kd [6] was 49500 nM.

For `CC(=O)N1CCCCCC1C#CC[N+](C)(C)C` (racemic), the “Slope of Schild plot” value (Cavia porcellus [2]) was 1.03, the Ki [3] was 1230 nM and the Kd [4] was 3550 nM.
